The nature of data set [1]: SHG isotherm of nonspecific binding of CTB to pure DOPC bilayer. The following applies: entire CTB concentration range examined (0.22 to 13 nM).
The format of data set [2] is binding, Ovine.
For data set [3] the following is noted: SPR, 120–240 nM CTB, cited from earlier work.
For data set [4] the following is noted: fluorescence; 1 mol % GM1; Hill–Waud model; cited from earlier work.
The conditions of data set [5]: cited from earlier work.
Data set [6] is described as follows: SHCS of PnA binding to 5 mol % GM1-doped DOPC lipid bilayer. Further details: species or system Ovine. The note with it: for equilibrium binding affinity Ka: eq 2.
Data set [7] deals with N-acetylgalactose receptors on Chinese hamster ovarian (CHO) cells. The following applies: lectin iodination, PnA 10–60 μM, at least 1 h incubation; cited from earlier work.
A short description of data set [8]: SHCS of nonspecific binding of PnA to pure DOPC bilayer. The note with it: 0.43, 3 and 12 μM PnA, pure DOPC bilayer without GM1. The method in brief: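 Data were recorded after steady-state equilibrium on each laser pulse (20 Hz, 50 ms step). For each protein concentration, 20 sets of 5000 points each (1.4 h) were taken. Each set's FFT was multiplied by its complex conjugate, the sets were averaged, and the result was inverse-transformed to give the autocorrelation. Time-zero points were normalized to matching specific-binding data (5 mol % GM1 in DOPC).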

Setting [9] is: [PnA] 0.43 μM, 5 mol % GM1, SHCS.
The mark [10] stands for this setting: [PnA] 3.0 μM, 5 mol % GM1, SHCS.
Setting [11] is: [PnA] 12.2 μM, 5 mol % GM1, SHCS.

Values joined by “and” are separate entries in the source; they are usually repeats but may differ in a detail not shown here. Identical values can stand only once. Like-named read-outs stand apart in the source and are kept apart here.

For the molecule CTB, the nonspecific binding entry in data set [1] is given as “negligible nonspecific binding”. For the same molecule, the koff in data set [2] is 3.6 ± 0.5 ×10^–5 s^–1 and 3.2 ± 0.4 ×10^–5 s^–1 and 2.5 ± 0.2 ×10^–5 s^–1. For the same molecule, the kon in data set [3] (5 mol % GM1-doped lipid bilayer) is given as 1.27 × 10^6 M^–1·s^–1. The Kd (commonly a measure of binding affinity in units of concentration) in data set [3] (steady-state equilibrium) was 0.00461 nM. In addition, in data set [4], the Ka entry is “(3.2 ± 0.7) × 10^9 M ^–1”, the Kd is 0.31 nM and the “n (Hill coefficient)” value was 1.9.

B1: PnA: Peanut (Arachis hypogaea) agglutinin, tetrameric lectin that binds specifically to terminal D-galactosyl groups; from Sigma-Aldrich (protein, UniProt P02872 24-273, looked up)
Galactose-binding lectin: AETVSFNFNSFSEGNPAINFQGDVTVLSNGNIQLTNLNKVNSVGRVLYAMPVRIWSSATGNVASFLTSFSFEMKDIKDYDPADGIIFFIAPEDTQIPAGSIGGGTLGVSDTKGAGHFVGVEFDTYSNSEYNDPPTDHVGIDVNSVDSVKTVPWNSVSGAVVKVTVIYDSSTKTLSVAVTNDNGDITTIAQVVDLKAKLPERVKFGFSASGSLGGRQIHLIRSWSFTSTLITTTRRSIDNNEKKIMNMASA
In the case of B1, the pI in data set [5] is listed as ~6. For the same molecule, the adsorption rate result was “(3.7 ± 0.3) × 10^6 M^–1·s^–1” in data set [6] (0.43 μM PnA, 5 mol % GM1, SHCS); “(3.9 ± 0.3) × 10^5 M^–1·s^–1” in data set [6] (3 μM PnA, 5 mol % GM1, SHCS); “(1.1 ± 0.1) × 10^5 M^–1·s^–1” in data set [6] (12 μM PnA, 5 mol % GM1, SHCS); “(3.1 ± 0.3) × 10^4 M^–1·s^–1” in data set [6] (60 μM PnA, 5 mol % GM1, SHCS). Moreover, the desorption rate entry is “(1.0 ± 0.2) × 10^–3 s^–1” in data set [6] (0.43 μM PnA, 5 mol % GM1, SHCS); “(2.2 ± 0.2) × 10^–3 s^–1” in data set [6] (3 μM PnA, 5 mol % GM1, SHCS); “(2.7 ± 0.2) × 10^–3 s^–1” in data set [6] (12 μM PnA, 5 mol % GM1, SHCS); “(3.7 ± 0.5) × 10^–3 s^–1” in data set [6] (60 μM PnA, 5 mol % GM1, SHCS). For the same molecule, the “equilibrium binding affinity Ka” value in data set [6] (0.43 μM PnA, SHCS) is listed as “(3.7 ± 0.8) × 10^9 M^–1”; in data set [6] (3 μM PnA, SHCS) it was “(1.7 ± 0.2) × 10^8 M^–1”; in data set [6] (12 μM PnA, SHCS), “(4.1 ± 0.5) × 10^7 M^–1”. In addition, the Ka result in data set [6] (60 μM PnA, 5 mol % GM1, SHCS) is on record as “(8.4 ± 1.4) × 10^6 M^–1”; in data set [6] ([PnA] 0.43 μM, calculated by eq 2), 37 ± 8 ×10^8 M^–1; in data set [6] ([PnA] 3.0 μM, calculated by eq 2), 1.7 ± 0.2 ×10^8 M^–1; in data set [6] ([PnA] 12.2 μM, calculated by eq 2), 0.41 ± 0.05 ×10^8 M^–1; in data set [7] it was “(4.5 ± 1) × 10^6 M^–1”. Moreover, the koff in data set [6] (setting [9]) is on record as 1.0 ± 0.2 ×10^–3 s^–1; in data set [6] (setting [10]), 2.2 ± 0.2 ×10^–3 s^–1; in data set [6] (setting [11]) it was 2.7 ± 0.2 ×10^–3 s^–1. Moreover, the kon in data set [6] (setting [9]) is given as 37 ± 3 ×10^5 M^–1·s^–1; in data set [6] (setting [10]) it was 3.9 ± 0.3 ×10^5 M^–1·s^–1; in data set [6] (setting [11]), 1.1 ± 0.1 ×10^5 M^–1·s^–1. Besides, the nonspecific binding entry in data set [8] was “negligible nonspecific binding”.

The record behind these values is paper PMC4238591 (Analytical Chemistry, 2014).
